Measured values from ChEMBL document CHEMBL1772948, “Chemistry and biology of macrolide antiparasitic agents” (J Med Chem, 2011).
In brackets after ≈: the same amount, converted by molar mass. Activity calls are given as the source filed them. The calls are words filed in the database; no cut-off is given here.

Experiments:
Toxoplasma gondii [1] = assay: Antiparasitic activity against Toxoplasma gondii 2F-1 expressing yellow fluorescent protein infected in HFF after 4 days; format: functional, organism-based; conditions: 2F-1, 96 h
Bacillus subtilis = assay: Antibacterial activity against Bacillus subtilis; format: functional
HFF = assay: Cytotoxicity against HFF after 48 hrs by MTS assay; format: cell-based; conditions: human
Procedure, shortened: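 Low-passage HFF seeded in 96-well plates and incubated 24h at 37 °C, then exposed to varying macrolide concentrations for 2 days; medium replaced with fresh medium plus MTS, 4h at 37 °C, absorbance 490 nm; CC50 = dose reducing viability by 50%.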

Toxoplasma gondii [2] = assay: Antiparasitic activity against yellow fluorescent protein expressing Toxoplasma gondii 2F-1 infected in HFF treated immediately after infection measured after 48 hrs; format: functional, organism-based; conditions: 2F-1, 48 h
Toxoplasma gondii [3] = assay: Antiparasitic activity against yellow fluorescent protein expressing Toxoplasma gondii 2F-1 treated immediately after infection for 48 hrs followed by reinoculated into fresh HFF monolayers measured after 48 hrs; format: functional, organism-based; conditions: 2F-1, 48 h
Procedure, shortened: (§1)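 Two-cycle protocol in HFF at 37 °C, 5% CO2, DMEM with 10% FBS. "0h": compound added with parasites, 48 h. "6h": parasites pre-incubated 6 h, uninvaded parasites removed, fresh medium with compound added, 42 h. Released tachyzoites were then harvested, purified and inoculated into fresh HFF without compound for the 2nd cycle. At least triplicate.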

Toxoplasma gondii [4] = assay: Antiparasitic activity against yellow fluorescent protein expressing Toxoplasma gondii 2F-1 infected in HFF treated 6 hrs after infection measured after 48 hrs; format: functional, organism-based
Toxoplasma gondii [5] = assay: Antiparasitic activity against yellow fluorescent protein expressing Toxoplasma gondii 2F-1 treated 6 hrs after infection for 42 hrs followed by reinoculated into fresh HFF monolayers measured after 48 hrs; format: functional, organism-based; procedure, shortened: as §1
Toxoplasma gondii [6] = assay: Antiparasitic activity against green fluorescent protein expressing […] deficient Toxoplasma gondii RH infected in HFF at 5 uM treated immediately after infection measured after 48 hrs; format: functional, organism-based
Procedure, shortened: (§2)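 GFP-expressing RHΔhxgprt tachyzoites were grown on HFF on glass coverslips in 12-well plates (2×10^4/well). Compound was added either with the parasites ("0h", 48 h) or after a 6 h pre-infection and medium change ("6h", 42 h). Parasites per vacuole were counted by fluorescence microscopy in at least 50 random vacuoles per well. Three independent experiments.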

Toxoplasma gondii [7] = assay: Antiparasitic activity against green fluorescent protein expressing hwgprt deficient Toxoplasma gondii RH at 5 uM treated immediately after infection for 48 hrs followed by reinoculated into fresh HFF monolayers measured after 48 hrs; format: functional, organism-based; procedure, shortened: as §1
Toxoplasma gondii [8] = assay: Antiparasitic activity against green fluorescent protein expressing […] deficient Toxoplasma gondii RH infected in HFF at 5 uM treated 6 hrs after infection measured after 48 hrs; format: functional, organism-based; procedure, shortened: as §2
Toxoplasma gondii [9] = assay: Antiparasitic activity against green fluorescent protein expressing hwgprt deficient Toxoplasma gondii RH at 5 uM treated 6 hrs after infection for 42 hrs followed by reinoculated into fresh HFF monolayers measured after 48 hrs; format: functional, organism-based; procedure, shortened: as §1
Toxoplasma gondii [10] = assay: Antiparasitic activity against green fluorescent protein expressing hwgprt deficient Toxoplasma gondii RH infected in HFF assessed as reduction of ycf24/UPRT genes copy number ratio at 10 uM […] followed by reinoculated into fresh HFF monolayers measured after 48 hrs by RT-PCR analysis; format: functional
Toxoplasma gondii [11] = assay: Antiparasitic activity against clindamycin-resistant Toxoplasma gondii 4 infected in HFF assessed as reduction of ycf24/UPRT genes copy number ratio at 10 uM treated for 48 hrs after 6 hrs infection followed by reinoculated into fresh HFF monolayers measured after 48 hrs by RT-PCR analysis; format: functional
Procedure, shortened: (§3)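 Tachyzoites were seeded on confluent HFF monolayers in 6-well plates at 2×10^5 per well, in DMEM with 10% FBS and 1% PS at 37 °C, 5% CO2. After 6 h pre-infection, the medium was replaced with medium containing compound for 42 h. Released parasites were reinoculated into fresh HFF without drug for 48 h, collected by centrifugation, and measured by qPCR as the ratio of plastid ycf24 to nuclear UPRT copies. At least triplicate.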

Toxoplasma gondii [12] = assay: (§4) Antiparasitic activity against green fluorescent protein expressing hwgprt deficient Toxoplasma gondii RH infected in HFF assessed as reduction of ycf24/UPRT genes copy number ratio at 1 uM treated for 48 hrs after 6 hrs infection followed by reinoculated into fresh HFF monolayers measured after 48 hrs by RT-PCR analysis; format: functional
Toxoplasma gondii [13] = assay: Antiparasitic activity against clindamycin-resistant Toxoplasma gondii 4 infected in HFF assessed as reduction of ycf24/UPRT genes copy number ratio at 1 uM treated for 48 hrs after 6 hrs infection followed by reinoculated into fresh HFF monolayers measured after 48 hrs by RT-PCR analysis; format: functional
Toxoplasma gondii [14] = assay: as §4, with “0.1” for “1”; format: functional; procedure, shortened: as §3
Toxoplasma gondii [15] = assay: Antiparasitic activity against clindamycin-resistant Toxoplasma gondii 4 infected in HFF assessed as reduction of ycf24/UPRT genes copy number ratio at 0.1 uM treated for 48 hrs after 6 hrs infection followed by reinoculated into fresh HFF monolayers measured after 48 hrs by RT-PCR analysis; format: functional; procedure, shortened: as §3
Toxoplasma gondii [16] = assay: Antiparasitic activity against green fluorescent protein expressing […] deficient Toxoplasma gondii RH infected in HFF assessed as parasite doubling time at 5 uM treated immediately after infection measured after 48 hrs; format: functional
Procedure, shortened: (§5)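 HFF were grown on glass coverslips in 12-well plates and infected with 2×10^4 GFP tachyzoites per well. Compound was added with the inoculum; the first cycle ran 48 h, and the second cycle ran in fresh HFF without drug. Parasites per vacuole were counted by fluorescence microscopy, at least 50 random vacuoles per well, to derive doubling time. Three independent experiments.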

Toxoplasma gondii [17] = assay: Antiparasitic activity against green fluorescent protein expressing […] deficient Toxoplasma gondii RH assessed as parasite doubling time at 5 uM treated immediately after infection for 48 hrs followed by reinoculated into fresh HFF monolayers measured after 48 hrs; format: functional; procedure, shortened: as §5
Toxoplasma gondii [18] = assay: Antiparasitic activity against green fluorescent protein expressing […] deficient Toxoplasma gondii RH infected in HFF assessed as decrease in density of parasitophorous vacuoles at 10 uM treated immediately after infection measured after 24 hrs by microscopic analysis; format: functional, organism-based
Procedure, shortened: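 GFP T. gondii RHΔhxgprt in HFF, compound (10 μM) added either with the inoculum ("0h") or after 6 h pre-infection and washing ("6h"); vacuoles per microscope field scored at 24 h, at least 20 random fields from each of three experiments.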

Toxoplasma gondii [19] = assay: Antiparasitic activity against clindamycin-resistant Toxoplasma gondii 4 infected in HFF assessed as reduction of ycf24/UPRT genes copy number ratio at 10 uM treated for 48 hrs immediately after infection followed by reinoculated into fresh HFF monolayers measured after 48 hrs by RT-PCR analysis; format: functional
Procedure, shortened: (§6)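 Tachyzoites were seeded on confluent HFF in 6-well plates at 2×10^5 per well, in DMEM with 10% FBS and 1% PS at 37 °C, 5% CO2. Compound was added together with the parasite inoculum, and cultures ran 48 h. Harvested tachyzoites were reinoculated into fresh HFF without drug for a second cycle. Parasites were pelleted by centrifugation and the plastid ycf24 to nuclear UPRT copy ratio was read by qPCR (40 cycles, 94 °C 3 s / 60 °C 30 s). At least triplicate.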

Toxoplasma gondii [20] = assay: (§7) Antiparasitic activity against green fluorescent protein expressing […] deficient Toxoplasma gondii RH infected in HFF assessed as reduction of ycf24/UPRT genes copy number ratio at 1 uM treated for 48 hrs immediately after infection followed by reinoculated into fresh HFF monolayers measured after 48 hrs by RT-PCR analysis; format: functional
Procedure, shortened: as §6, with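 “CO2.” for “CO2. Compound was added together with the parasite inoculum, and cultures ran 48 h.”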

Toxoplasma gondii [21] = assay: Antiparasitic activity against clindamycin-resistant Toxoplasma gondii 4 infected in HFF assessed as reduction of ycf24/UPRT genes copy number ratio at 1 uM treated for 48 hrs immediately after infection followed by reinoculated into fresh HFF monolayers measured after 48 hrs by RT-PCR analysis; format: functional
Procedure, shortened: as §6, with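 “CO2.” for “CO2. Compound was added together with the parasite inoculum, and cultures ran 48 h.”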

Toxoplasma gondii [22] = assay: as §7, with “0.1” for “1”; format: functional; procedure, shortened: as §6
Toxoplasma gondii [23] = assay: Antiparasitic activity against clindamycin-resistant Toxoplasma gondii 4 infected in HFF assessed as reduction of ycf24/UPRT genes copy number ratio at 0.1 uM treated for 48 hrs immediately after infection followed by reinoculated into fresh HFF monolayers measured after 48 hrs by RT-PCR analysis; format: functional; procedure, shortened: as §6
Toxoplasma gondii [24] = assay: Antiparasitic activity against green fluorescent protein expressing hwgprt deficient Toxoplasma gondii RH infected in HFF assessed as reduction of ycf24/UPRT genes copy number ratio at 10 uM treated for 42 hrs starting 6 hrs after infection followed by reinoculated into fresh HFF monolayers measured after 48 hrs by RT-PCR analysis

CC[C@H]1OC(=O)[C@H](C)[C@@H](O[C@H]2C[C@@](C)(OC)[C@@H](O)[C@H](C)O2)[C@H](C)[C@@H](O[C@@H]2O[C@H](C)C[C@H](N(C)C)[C@H]2O)[C@](C)(O)C[C@@H](C)CN(Cc2ccccc2)[C@H](C)[C@@H](O)[C@]1(C)O
IC50 (Toxoplasma gondii [1]): 2 µM | MIC (Bacillus subtilis): 0.3 µM (≈ 0.248 µg/mL) | CC50 (HFF): 32 µM | IC50 (Toxoplasma gondii [2]): 5 µM | IC50 (Toxoplasma gondii [3]): 0.5 µM | IC50 (Toxoplasma gondii [4]): 9 µM | IC50 (Toxoplasma gondii [5]): 0.5 µM | Activity (Toxoplasma gondii [6]): Active | Activity (Toxoplasma gondii [7]): Active | Activity (Toxoplasma gondii [8]): Active | Activity (Toxoplasma gondii [9]): Active | Ratio (Toxoplasma gondii [10]): 6 | Ratio (Toxoplasma gondii [11]): 5 | Ratio (Toxoplasma gondii [12]): 5 | Ratio (Toxoplasma gondii [13]): 3 | Ratio (Toxoplasma gondii [14]): 17 | Ratio (Toxoplasma gondii [15]): 15 | Time (Toxoplasma gondii [16]): 9.5 h | Time (Toxoplasma gondii [17]): >16 h | Activity (Toxoplasma gondii [18]): Active | Ratio (Toxoplasma gondii [19]): 11 | Ratio (Toxoplasma gondii [20]): 7 | Ratio (Toxoplasma gondii [21]): 8 | Ratio (Toxoplasma gondii [22]): 13 | Ratio (Toxoplasma gondii [23]): 23 | Ratio (Toxoplasma gondii [24]): 13
